Key:
[1] = target: T1, Peroxisome proliferator-activated receptor alpha (Homo sapiens, UniProt Q07869); assay: In vitro binding affinity for human PPAR alpha
T1 sequence (Q07869 whole entry): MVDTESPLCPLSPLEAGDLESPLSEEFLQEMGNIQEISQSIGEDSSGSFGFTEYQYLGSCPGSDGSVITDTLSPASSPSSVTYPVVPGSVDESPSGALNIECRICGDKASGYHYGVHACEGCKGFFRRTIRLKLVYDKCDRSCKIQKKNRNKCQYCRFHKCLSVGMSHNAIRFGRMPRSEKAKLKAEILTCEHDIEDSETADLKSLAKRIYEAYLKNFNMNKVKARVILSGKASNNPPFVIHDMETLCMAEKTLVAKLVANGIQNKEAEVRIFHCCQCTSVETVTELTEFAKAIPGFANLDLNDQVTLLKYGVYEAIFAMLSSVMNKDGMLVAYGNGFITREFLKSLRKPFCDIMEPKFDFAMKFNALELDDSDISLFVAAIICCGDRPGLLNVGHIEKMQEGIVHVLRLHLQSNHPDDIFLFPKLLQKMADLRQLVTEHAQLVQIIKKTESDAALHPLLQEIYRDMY

[2] = target: T2, Peroxisome proliferator-activated receptor gamma (Homo sapiens, UniProt P37231); assay: In vitro binding affinity for human PPAR gamma
T2 sequence (P37231 whole entry): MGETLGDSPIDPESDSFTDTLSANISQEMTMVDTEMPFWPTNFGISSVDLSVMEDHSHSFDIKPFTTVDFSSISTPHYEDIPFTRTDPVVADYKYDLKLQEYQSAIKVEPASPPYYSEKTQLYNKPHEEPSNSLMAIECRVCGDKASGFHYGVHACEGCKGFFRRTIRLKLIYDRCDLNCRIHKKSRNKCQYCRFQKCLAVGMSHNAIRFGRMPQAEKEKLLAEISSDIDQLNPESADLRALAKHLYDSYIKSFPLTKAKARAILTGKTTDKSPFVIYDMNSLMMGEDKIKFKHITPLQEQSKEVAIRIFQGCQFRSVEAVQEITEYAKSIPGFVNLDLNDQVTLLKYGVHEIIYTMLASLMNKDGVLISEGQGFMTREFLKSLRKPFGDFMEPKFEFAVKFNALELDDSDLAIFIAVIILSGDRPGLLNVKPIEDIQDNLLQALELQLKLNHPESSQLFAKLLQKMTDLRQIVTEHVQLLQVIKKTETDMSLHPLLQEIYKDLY

[3] = target: T1, Peroxisome proliferator-activated receptor alpha; assay: Agonist response against human PPAR alpha in transactivation assay
[4] = target: T2, Peroxisome proliferator-activated receptor gamma; assay: Agonist response against human PPAR gamma in transactivation assay; type: functional
[5] = Area under concentration time curve of compound when administered perorally at a dose of 2 mg/kg to dogs; type: ADME, organism-based, Canis lupus familiaris; set-up: dose 2 mg/kg, route oral; details: dog, in vivo, po
How it was run: (§1)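 Male Sprague-Dawley rats (n = 3) and male adult Beagle dogs (n = 4) were fasted overnight. They received either a 2 mg/kg oral gavage dose or a 0.5 mg/kg IV bolus. Blood was drawn into heparin tubes from a femoral arterial cannula (rat) or the jugular vein (dog) at set time points. Plasma was acidified with 0.5 M formate pH 3.0, stored at -70 °C and quantified by LC-MS/MS.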

[6] = Area under concentration time curve of compound when administered perorally at a dose of 2 mg/kg to rats; type: ADME, organism-based; set-up: dose 2 mg/kg, route oral; details: rat, in vivo, po; how it was run: as §1
Rattus norvegicus [7] = assay: Effect (150 mg/kg) on PPAR gamma- mediated effects measured as change in heart weight in rats; type: functional
How it was run: (§2)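 Male Sprague-Dawley rats (about 200 g, n = 6) were fed rodent chow and gavaged once daily for 2 weeks with compound in 0.5% methylcellulose. Body weight was recorded on days 1, 4, 6, 8, 11 and 14. Rats were euthanized with CO2 24 h after the last dose, and BAT, heart and liver were weighed. Blood was taken by heart puncture for hematocrit. Results are mean ± SD versus vehicle.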

Rattus norvegicus [8] = assay: Effect (150 mg/kg) on PPAR gamma- mediated effects measured as change in hematocrit weight in rats; type: functional; how it was run: as §2
Rattus norvegicus [9] = assay: Effect (150 mg/kg) on PPAR gamma- mediated effects measured as change in brown adipose tissue weight in rats; type: functional; how it was run: as §2
Cricetinae gen. sp. [10] = assay: Percentage change in the serum cholesterol upon administration of compound (10 mpk) in hamster; type: functional
How it was run: (§3)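 Male Golden Syrian hamsters were fed normal rodent chow and dosed orally once daily with compound. Serum total cholesterol and triglyceride were measured and expressed as percent change versus vehicle controls.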

Cricetinae gen. sp. [11] = assay: Percentage change in the serum triglyceride upon administration of compound (10 mpk) in hamster; type: functional; how it was run: as §3
Rattus norvegicus [12] = assay: Effect (150 mg/kg) on PPAR gamma- mediated effects measured as change in liver weight in rats; type: functional; how it was run: as §2
[13] = Oral bioavailability in dog; type: ADME, organism-based, Canis lupus familiaris; details: in vivo; how it was run: as §1
[14] = Oral bioavailability in rat; type: ADME, organism-based; details: in vivo; how it was run: as §1
Rattus norvegicus [15] = assay: Effect (150 mg/kg) on PPAR gamma- mediated effects measured as change in body weight in rats; type: functional; how it was run: as §2
[16] = target: T3, Peroxisome proliferator-activated receptor alpha (Homo sapiens) (UniProt Q07869); assay: Maximal activation of human Peroxisome proliferator activated receptor alpha
T3 sequence (whole entry): T1 sequence (Q07869 whole entry)
How it was run: (§4)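 Cell-based transactivation assay using GAL4-PPAR chimeric receptors with a reporter gene carrying a GAL4 response element. The top concentration tested was 3 µM. Values are the mean of three determinations.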

[17] = target: T4, Peroxisome proliferator-activated receptor gamma (Homo sapiens) (UniProt P37231); assay: Maximal activation of human Peroxisome proliferator activated receptor gamma; how it was run: as §4
T4 sequence (whole entry): T2 sequence (P37231 whole entry)

SMILES | IC50 [1] | IC50 [2] | EC50 [3] | EC50 [4] | other results
CCCc1cc(C(=O)CC)cc(CCC)c1O[C@H](C(=O)O)c1ccc(OC(C)C)cc1 | 43 nM | 200 nM | 110 nM | – | –
CCCc1cc(C(=O)C(C)(C)C)cc(CCC)c1OC(C(=O)O)c1ccccc1 (configuration not stated) | 130 nM | 2700 nM | 160 nM | – | –
CCCc1cc2c(=O)n(C(C)C)oc2c(CCC)c1O[C@H](C(=O)O)c1ccc(C(C)C)cc1 | 230 nM | 160 nM | 270 nM | 430 nM | –
CCCc1cc(C(=O)CC)cc(CCC)c1CC(C(=O)O)c1ccc(C(C)C)cc1 (configuration not stated) | > 15000 nM | > 50000 nM | – | – | –
CCCc1cc2c(oc(=O)n2CC)c(CCC)c1O[C@H](C(=O)O)c1ccc(C(C)C)cc1 | 74 nM | 99 nM | 290 nM | 120 nM | AUC [5]: 9.1 µM·h; AUC [6]: 127 µM·h; Heart weight (Rattus norvegicus [7]): 1.1 g; Hematocrit (Rattus norvegicus [8]): 45.6%; BAT (Rattus norvegicus [9]): 0.24 g; Change (Cricetinae gen. sp. [10]): -25%; Change (Cricetinae gen. sp. [11]): -6%; Liver weight (Rattus norvegicus [12]): 22.4 g; bioavailability [13]: 35%; bioavailability [14]: 72%; Body weight (Rattus norvegicus [15]): 283 g
CCC(=O)c1ccc(OC(C(=O)O)c2ccccc2)cc1 (configuration not stated) | > 50000 nM | > 50000 nM | – | – | –
CCCc1cc(C(=O)CC)cc(CCC)c1OC(C(=O)O)c1ccccc1 (configuration not stated) | 51 nM | 2760 nM | 100 nM | – | –
CCCc1cc(C(=O)CC)cc(CCC)c1O[C@H](C(=O)O)c1ccc(CC(C)C)cc1 | 58 nM | 220 nM | 39 nM | 180 nM | Maximal activation [16]: 807%; Maximal activation [17]: 66%
CCC(=O)c1cc(C(C)CC)c(OC(C(=O)O)c2ccccc2)c(C(C)CC)c1 (configuration not stated) | 6120 nM | > 50000 nM | – | – | –
CCC(=O)c1cc(C)c(OC(C(=O)O)c2ccccc2)c(C)c1 (configuration not stated) | 3000 nM | > 50000 nM | – | – | –
CCCc1cc2c(oc(=O)n2CC)c(CCC)c1O[C@H](C(=O)O)c1ccc(Cl)cc1 | 260 nM | 220 nM | – | – | –
CCCc1cc2c(=O)n(C(C)C)oc2c(CCC)c1O[C@H](C(=O)O)c1ccc(CC(C)C)cc1 | 790 nM | 260 nM | – | 370 nM | –
CCCc1cc2c(oc(=O)n2CC(F)(F)F)c(CCC)c1O[C@H](C(=O)O)c1ccc(C(C)C)cc1 | 100 nM | 110 nM | 310 nM | 140 nM | –
CCCc1cc(C(=O)CC)cc(CCC)c1O[C@@H](C(=O)O)c1ccc(C(C)C)cc1 | 3900 nM | 2980 nM | – | – | –
CN(CCOc1ccc(CC2SC(=O)NC2=O)cc1)c1ccccn1 (configuration not stated) [ROSIGLITAZONE] | – | – | – | – | Heart weight (Rattus norvegicus [7]): 1.46 g; Hematocrit (Rattus norvegicus [8]): 41.3%; BAT (Rattus norvegicus [9]): 1.03 g; Liver weight (Rattus norvegicus [12]): 16.6 g; Body weight (Rattus norvegicus [15]): 322 g
CCCc1cc(C(=O)CC)cc(C)c1OC(C(=O)O)c1ccc(C(C)C)cc1 (configuration not stated) | 160 nM | 260 nM | 160 nM | 197 nM | –
CCC(=O)c1cc(Cl)c(OC(C(=O)O)c2ccccc2)c(Cl)c1 (configuration not stated) | 1600 nM | > 50000 nM | – | – | –
CCCc1cc(C(=O)c2ccccc2)cc(CCC)c1OC(C(=O)O)c1ccccc1 (configuration not stated) | 800 nM | 4680 nM | – | – | –
CCCc1cc(C(=O)CC)cc(CCC)c1O[C@H](C(=O)O)c1ccc(CC)cc1 | 64 nM | 210 nM | 76 nM | 480 nM | –
CCCc1cc2c(oc(=O)n2C(C)C)c(CCC)c1O[C@H](C(=O)O)c1ccccc1 | 550 nM | 1790 nM | – | – | –
CCCc1cc(C(=O)CC)cc(CCC)c1O[C@H](C(=O)O)c1ccc(C(F)(F)F)cc1 | 89 nM | 210 nM | 250 nM | – | –
CCCc1cc(C(=O)CC)cc(Cl)c1O[C@H](C(=O)O)c1ccc(C(C)C)cc1 | 260 nM | 220 nM | 260 nM | 360 nM | –
CCCc1cc2c(oc(=O)n2CC2CC2)c(CCC)c1O[C@H](C(=O)O)c1ccc(C(C)C)cc1 | 130 nM | 120 nM | – | 330 nM | –
CCCc1cc2c(oc(=O)n2C)c(CCC)c1O[C@H](C(=O)O)c1ccc(C(C)C)cc1 | 393 nM | 85 nM | – | 640 nM | –
CCCc1c(O[C@H](C(=O)O)c2ccc(C(C)C)cc2)c(Cl)cc2c1oc(=O)n2CC | 1410 nM | 520 nM | – | 360 nM | –
CCCc1cc2c(=O)n(C)oc2c(CCC)c1O[C@H](C(=O)O)c1ccccc1 | 850 nM | 3800 nM | 670 nM | 390 nM | –
CCCc1cc2c(=O)n(C3CCCCC3)oc2c(CCC)c1O[C@H](C(=O)O)c1ccc(C(C)C)cc1 | > 15000 nM | 440 nM | – | – | –
CCCc1cc(C(=O)CC)cc(CCC)c1NC(C(=O)O)c1ccc(C(C)C)cc1 (configuration not stated) | > 50000 nM | > 50000 nM | – | – | –
CCCc1cc(C(=O)C(C)C)cc(CCC)c1OC(C(=O)O)c1ccccc1 (configuration not stated) | 160 nM | 3160 nM | 250 nM | – | –
CCCc1cc2c(oc(=O)n2CCC)c(CCC)c1O[C@H](C(=O)O)c1ccc(C(C)C)cc1 | 150 nM | 87 nM | – | 120 nM | –

From ChEMBL document CHEMBL1140307, “Design and synthesis of alpha-aryloxyphenylacetic acid derivatives: a novel class of PPARalpha/gamma dual agonists with potent antihyperglycemic and lipid modulating activity” (J Med Chem, 2005)
